In article PMC10913580 (Nature chemistry, 2023):

Legend:
ZFP91 [1] = target: T1, ZFP91 (Homo sapiens, UniProt Q96JP5+Q96SW2); experiment: Immunoblot of endogenous ZFP91 in Jurkat cells; type: cell-based
Method in brief: (§1)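 Cells grown in RPMI 1640 with 10% FBS, then compound-treated. Lysis in ice-cold M-PER with protease and phosphatase inhibitors. 20–50 μg protein run on 4–12% Bis-Tris gels and transferred to nitrocellulose. Probed with anti-ZFP91 or anti-IKZF3 primary antibodies (1:1,000), then fluorescent secondaries (1:3,000).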

[2] = tested on: ZF degrons fused to eGFP in U2OS cells; experiment: Automated imaging assay for degradation of ZF degron-tagged eGFP; type: cell-based; details: 14 stable U2OS ZF reporter cell lines, 24 h, dosing range 4.3 nM to 6 μM
Method in brief: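 U2OS lines stably carrying lentiviral Cilantro 2 reporters (ZF degron–eGFP plus untagged mCherry) under 1 μg ml−1 puromycin. 3,000 cells/well seeded onto compound-preprinted plates; 24 h. PBS wash, 4% paraformaldehyde fix, nuclear stain, eGFP/mCherry imaging. Per-cell eGFP normalized to mCherry, well means to DMSO wells; 1 minus value gives degradation fraction, summed across doses as degradation score. Z′ from controls.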

[3] = tested on: ZF proteins and other off-targets in MOLT4 and KELLY cells; experiment: MS-based global proteomics of MOLT4 and KELLY cells treated with imide analogues; type: cell-based, human; details: 1 μM, 5 h
Method in brief: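 MOLT4 or Kelly cells given 1 μM compound or DMSO, 5 h. PBS-washed pellets snap-frozen, lysed in 8 M urea, 50 mM NaCl, 50 mM EPPS pH 8.5 with inhibitors by bead beating; Bradford quantitation. 50 μg protein reduced, alkylated, methanol/chloroform precipitated; LysC (1:50, 12 h, room temperature) then trypsin (1:50, 6 h, 37 °C). C18-desalted, LC–MS. Abundances scaled; limma statistics.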

SALL4 = SALL4 (Homo sapiens, UniProt Q96SW2+Q9UJQ4); experiment: Global proteomic analysis of KELLY cells treated with PROTACs; type: cell-based; details: 100 nM
Method in brief: (§2)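 Cells were dosed with test compound at 0.1 μM or with DMSO for 5 h, then washed in PBS and snap-frozen. Lysis was in 8 M urea, 50 mM NaCl, 50 mM EPPS pH 8.5 with protease and phosphatase inhibitors, with bead beating. Digestion used LysC (1:50, 12 h, room temperature), then trypsin (1:50, 6 h, 37 °C). Label-free LC-MS followed; abundances were scaled and statistics run with limma.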

ALK = ALK (Homo sapiens, UniProt P06748+Q96SW2+Q9UM73); experiment: Global proteomic analysis of SU-DHL-1 cells treated with PROTACs; type: cell-based; details: 0.1 μM, 5 h
Method in brief: as §2

ZFP91 [4] = target: T1, ZFP91; experiment: Immunoblot of endogenous ZFP91 in SU-DHL-1 cells; type: cell-based
Method in brief: as §1

ZFP91 [5] = target: T1, ZFP91; experiment: Immunoblot of endogenous ZFP91 in H2228 cells; type: cell-based
Method in brief: as §1

ZFP91 and IKZF3 = experiment: Immunoblot of endogenous ZFP91 and IKZF3 in MM1.S cells; type: cell-based
Method in brief: as §1

[6] = tested on: ternary complex between CRBN and off-target ZFP91; experiment: NanoBRET ternary complex formation assay; type: cell-based; details: U2OS cells expressing ZFP91-NLuc and HaloTag-CRBN, 1 μM dose
Method in brief: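 U2OS stably expressing ZFP91–NLuc, transfected with HaloTag–CRBN plasmid (2 μg per 100,000 cells). After 14 h, plated at 3,000 cells/well in phenol-red-free Opti-MEM with 4% FBS. NanoBRET 618 ligand 100 nM final, 18 h; no-ligand control wells. Compound 1 μM final, 15 min; furimazine 10 μM final, 5 min. mBU = (618/460 nm emission) × 1,000, minus no-ligand control.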

How did the “off-target degradation of endogenous ZFP91 (immunoblot)” value (shortened to “off-target degradation”) (ZFP91 [1]) turn out when CC[C@H](C(=O)N1CCCC[C@H]1C(=O)O[C@H](CCc1ccc(OC)c(OC)c1)c1ccccc1OCC(=O)NCCCCCCOc1cccc2c1C(=O)N(C1CCC(=O)NC1=O)C2=O)c1cc(OC)c(OC)c(OC)c1 (some centres unmarked) [dTAG-13] was run?
The value was “off-target degradation of endogenous ZF protein ZFP91”.

Nc1cccc2c1C(=O)N(C1CCC(=O)NC1=O)C2=O (centres unmarked) [pomalidomide] was tested. Which “degradation of ZF degron-tagged eGFP (off-target ZF degradation)” value [2] did it give?
The value was “degraded all 12 ZF degrons that are sensitive to it in a dose-dependent manner”.

What about the “degradation of ZF proteins and other off-targets (global proteomics)” value [3] of the same compound?
The value was “triggered the degradation of several ZF proteins”.

How did the “degradation of ZF degron-tagged eGFP (off-target ZF degradation)” value [2] turn out when Cc1cc(Nc2ncc(Cl)c(Nc3ccccc3S(=O)(=O)C(C)C)n2)c(OC(C)C)cc1C1CCN(CC(=O)NCCNc2cccc3c2C(=O)N(C2CCC(=O)NC2=O)C3=O)CC1 (centres unmarked) [MS4078] was run?
Its value is “had a high level of off-target ZF degradation”.

And the “off-target degradation” value (ZFP91 [1])?
The value was “off-target degradation of endogenous ZF protein ZFP91”.

And the “degradation of SALL4 (global proteomics)” value (SALL4)?
The value was “induced degradation of SALL4”.

And the “degradation of ALK (global proteomics)” value (ALK)?
Its value is “induced degradation of ALK”.

What about the “off-target degradation” value (ZFP91 [4]) of the same compound?
The value was “off-target degradation of endogenous ZF proteins ZFP91”.

And the “off-target degradation” value (ZFP91 [5])?
Its value is “off-target degradation of endogenous ZF proteins ZFP91”.

Which “degradation of endogenous ZFP91 and IKZF3 (immunoblot)” value (ZFP91 and IKZF3) does the source give for Nc1ccc2c(c1)C(=O)N(C1CCC(=O)NC1=O)C2=O (centres unmarked) [compound 8, 5-aminothalidomide] here?
The value was “decrease in overall degradation potency as compared to pomalidomide”.

With N#Cc1ccc(O[C@H]2CC[C@H](NC(=O)c3ccc(N4CCC(CN5CCN(c6cc7c(cc6F)C(=O)N(C6CCC(=O)NC6=O)C7=O)CC5)CC4)nn3)CC2)cc1Cl (some centres unmarked) [ARV110] as the compound, how does the “BRET signal, ternary complex formation between CRBN and ZFP91” value [6] read?
The value was “reduced ternary complex formation with off-target ZFP91”.
